Source: paper PMC4962910 (Nature cell biology, 2014)
Non-standard residues stand in square brackets, D forms with d. Residues, ends and D or L forms follow the SMILES beside them. No end group written: not given here. pT = C[C@@H](OP(=O)(O)O)[C@H](N)C(=O)O; pS = N[C@@H](COP(=O)(O)O)C(=O)O

Legend:
NBS1 = target: T1, NBS1 (Homo sapiens, UniProt O60934); assay: Isothermal titration calorimetry; format: binding
T1 sequence (O60934 1-382 limits assumed): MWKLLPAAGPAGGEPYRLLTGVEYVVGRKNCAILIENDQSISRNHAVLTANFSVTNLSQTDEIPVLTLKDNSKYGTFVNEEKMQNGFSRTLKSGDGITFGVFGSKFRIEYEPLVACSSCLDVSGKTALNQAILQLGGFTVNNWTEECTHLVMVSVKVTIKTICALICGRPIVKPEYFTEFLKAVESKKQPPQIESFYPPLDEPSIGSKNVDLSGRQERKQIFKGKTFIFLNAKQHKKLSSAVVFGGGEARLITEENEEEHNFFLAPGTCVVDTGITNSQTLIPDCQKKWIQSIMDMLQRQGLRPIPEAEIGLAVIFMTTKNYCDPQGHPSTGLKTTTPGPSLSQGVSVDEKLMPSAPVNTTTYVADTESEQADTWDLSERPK

[1] = test system: NBS1-GFP positive nucleoli; format: cell-based; settings: PARP inhibition (Supplementary Fig. 6c)
Outline: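 U2OS cells stably expressing NBS1-GFP (U2OS-NBS1-GFP2) were grown in DME with 10 % fetal bovine serum, penicillin and streptomycin. Medium was supplemented with the PARP inhibitor veliparib (ABT888) for 1 h. Each cell was scored manually as positive or negative by visual presence of GFP signal within nucleoli.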

[2] = target: NBS1 N-terminal FHA-BRCT region (sample of the ITC) (human); assay: ITC

`CC(C)[C@H](NC(=O)[C@H](CC(=O)O)NC(=O)[C@@H](NC(=O)[C@H](CCC(=O)O)NC(=O)[C@H](CC(=O)O)NC(=O)[C@H](COP(=O)(O)O)NC(=O)[C@H](CO)NC(=O)[C@H](CO)NC(=O)[C@@H](N)CO)[C@@H](C)OP(=O)(O)O)C(=O)N[C@@H](CCC(=O)O)C(=O)O` [SDET] (H-SSS[pS]DE[pT]DVE-OH) was tested, and the Kd (NBS1) was roughly 1000 nM.

`C[C@]1(c2nc3c(C(N)=O)cccc3[nH]2)CCCN1` [PARP inhibition, Veliparib] was tested, and the “number of cells with NBS1-GFP positive nucleoli” value [1] was “small but reproducible decrease”.

Work on SSS[pS]DE[pT]DVE [Treacle SDET phosphopeptide (SSSpSDEpTDVE)] yielded a Kd [2] of 1000 nM.
